Assays:
A-375 [1] = experiment: Induction of apoptosis in human A375 cells assessed as viable cells at 10 uM after 24 hrs by Annexin V-FITC/PI staining based flow cytometry (reference value: 88.7%); type: functional; settings: A-375, 24 h, read-out: Activity
[2] = molecular target: Mitogen-activated protein kinase 14 (Homo sapiens, UniProt Q16539); experiment: Inhibition of N-terminal flag-tagged p38alpha (unknown origin) expressed in baculovirus expression system using MBP as substrate preincubated for 5 mins followed by substrate addition measured after 60 mins in presence of [gamma-32P]ATP by topcount scintillation method
Summary of the method: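 Baculovirus-expressed N-terminal FLAG-tagged kinases in 25 mM HEPES pH 7.5, 10 mM Mg acetate, 1 mM DTT, 0.5 µM ATP plus [γ-³²P]ATP, 50 µL. p38α: 100 ng enzyme, MBP substrate. JNK1: 10 ng enzyme, 1 µg c-Jun. Compound and enzyme preincubated 5 min, ATP started the reaction, 60 min at 30 °C. Stopped with 10% TCA, filtered, washed with 3% phosphoric acid, counted by TopCount.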

A-375 [3] = experiment: Cell cycle arrest in human A375 cells assessed as accumulation at S phase at 2 uM after 24 hrs by propidium iodide staining based flow cytometry (reference value: 21.3%); type: functional
A-375 [4] = experiment: Cell cycle arrest in human A375 cells assessed as accumulation at G2/M phase at 2 uM after 24 hrs by propidium iodide staining based flow cytometry (reference value: 5.1%); type: functional
A-375 [5] = experiment: Induction of apoptosis in human A375 cells assessed as viable cells at 20 uM after 24 hrs by Annexin V-FITC/PI staining based flow cytometry (reference value: 88.7%); type: functional; settings: A-375, 24 h, read-out: Activity
[6] = system: Serine/threonine-protein kinase B-raf (Homo sapiens), P15056 [V600E]; experiment: Inhibition of BRAF V600E mutant in human A375 cells assessed as decrease in ERK1/2 phosphorylation after 30 mins by Western blot analysis; type: cell-based
Summary of the method: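 A375 cells treated with compound at 0, 0.05, 0.1 and 0.5 µM, then PBS-rinsed and lysed in RIPA with protease inhibitors on ice for 30 min. Lysate was cleared at 12,000 g, 4 °C, and protein assayed by BCA. Samples run on SDS-PAGE and transferred to PVDF. Membranes were milk-blocked, probed with primary antibody (1:500) overnight at 4 °C, then secondary antibody (1:5000) for 1 h at room temperature.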

A-375 [7] = experiment: Antiproliferative activity against human A375 cells after 48 hrs by MTT assay; type: functional; settings: A-375, 48 h
Summary of the method: (§1)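 MTT reduction assay. Cell lines grown to log phase in DMEM with 10% FBS (A375 in DMEM with sodium pyruvate added), seeded at 10⁴ cells/well in 96-well plates. Three replicate wells per concentration, each assay run three times, GI50 averaged.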

[8] = Effect on total ERK1/2 protein level in human WM1361 cells after 30 mins by Western blot analysis; type: ADME, cell-based; settings: 0.5 h
Summary of the method: (§2)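 Western blot. Cells rinsed in cold PBS, lysed 30 min on ice in RIPA with protease inhibitors (1:100), cleared at 12,000 g, 4 °C. Protein measured by BCA, resolved by SDS-PAGE, transferred to PVDF, blocked in skim milk. Primary antibodies 1:500 overnight at 4 °C; secondary 1:5000 for 1 h at room temperature.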

A-375 [9] = experiment: Induction of apoptosis in human A375 cells assessed as late apoptotic cells at 2 uM after 48 hrs by Annexin V-FITC/PI staining based flow cytometry (reference value: 3.61%); type: functional
Summary of the method: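 Apoptosis time course. A375 cells in 24-well plates (about 10⁵/well) at 2 µM for 0, 24, 48 and 72 h. Harvested by trypsin, washed in PBS, stained 15 min at room temperature in the dark with Annexin V-FITC/PI, analysed by flow cytometry.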

HCT-116 = experiment: Antiproliferative activity against human HCT116 cells after 48 hrs by MTT assay; type: functional; settings: HCT-116, 48 h; summary of the method: as §1
A-375 [10] = experiment: Induction of apoptosis in human A375 cells assessed as late apoptotic cells at 5 uM after 24 hrs by Annexin V-FITC/PI staining based flow cytometry (reference value: 4.26%); type: functional
A-375 [11] = experiment: Induction of apoptosis in human A375 cells assessed as early apoptotic cells at 20 uM after 24 hrs by Annexin V-FITC/PI staining based flow cytometry (reference value: 5.45%); type: functional
A-375 [12] = experiment: Cell cycle arrest in human A375 cells assessed as accumulation at G2/M phase at 5 uM after 24 hrs by propidium iodide staining based flow cytometry (reference value: 5.1%); type: functional
A-375 [13] = experiment: Induction of apoptosis in human A375 cells assessed as necrotic cells at 10 uM after 24 hrs by Annexin V-FITC/PI staining based flow cytometry (reference value: 1.61%); type: functional
Mus musculus = experiment: Toxicity in nude mouse xenografted with human A375 cells assessed as body weight loss at 5 to 10 mg/kg, ip administered every second day for 14 days and measured every 2 days; type: organism-based; settings: in vivo
Summary of the method: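 Nude mice bearing subcutaneous right-flank A375 xenografts (3×10⁶ cells in cold PBS) were randomized into groups of 5 at about 100 mm³. Compounds were suspended in olive oil and given intraperitoneally every second day for 14 days. Body weight was recorded every two days.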

[14] = Effect on total MEK1/2 protein level in human WM1361 cells after 30 mins by Western blot analysis; type: ADME, cell-based; settings: 0.5 h; summary of the method: as §2
A-375 [15] = experiment: Induction of apoptosis in human A375 cells assessed as necrotic cells at 20 uM after 24 hrs by Annexin V-FITC/PI staining based flow cytometry (reference value: 1.61%); type: functional

Chain of Serine/threonine-protein kinase B-raf (Homo sapiens), P15056 [V600E] (P15056 whole entry V600E): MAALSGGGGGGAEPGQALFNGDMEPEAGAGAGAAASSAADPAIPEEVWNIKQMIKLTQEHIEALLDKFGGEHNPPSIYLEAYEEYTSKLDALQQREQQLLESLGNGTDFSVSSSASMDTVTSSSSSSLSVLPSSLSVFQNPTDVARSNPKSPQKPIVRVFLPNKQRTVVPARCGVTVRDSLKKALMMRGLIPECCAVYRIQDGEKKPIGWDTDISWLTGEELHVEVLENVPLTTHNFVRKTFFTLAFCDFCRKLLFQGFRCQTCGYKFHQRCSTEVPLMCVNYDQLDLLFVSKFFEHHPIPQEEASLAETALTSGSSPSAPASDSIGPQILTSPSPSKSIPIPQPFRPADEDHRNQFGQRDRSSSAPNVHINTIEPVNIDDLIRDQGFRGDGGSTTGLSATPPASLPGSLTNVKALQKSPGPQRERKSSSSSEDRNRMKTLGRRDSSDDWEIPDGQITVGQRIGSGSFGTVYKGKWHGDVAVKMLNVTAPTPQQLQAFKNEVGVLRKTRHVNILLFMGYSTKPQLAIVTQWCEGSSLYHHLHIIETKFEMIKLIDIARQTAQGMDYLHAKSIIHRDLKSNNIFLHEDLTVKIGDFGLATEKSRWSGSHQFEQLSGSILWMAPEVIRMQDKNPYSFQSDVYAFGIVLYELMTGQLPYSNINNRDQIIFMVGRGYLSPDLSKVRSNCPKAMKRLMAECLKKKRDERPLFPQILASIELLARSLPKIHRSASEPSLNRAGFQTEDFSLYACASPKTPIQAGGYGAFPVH
Chain of Mitogen-activated protein kinase 14 (Q16539 whole entry): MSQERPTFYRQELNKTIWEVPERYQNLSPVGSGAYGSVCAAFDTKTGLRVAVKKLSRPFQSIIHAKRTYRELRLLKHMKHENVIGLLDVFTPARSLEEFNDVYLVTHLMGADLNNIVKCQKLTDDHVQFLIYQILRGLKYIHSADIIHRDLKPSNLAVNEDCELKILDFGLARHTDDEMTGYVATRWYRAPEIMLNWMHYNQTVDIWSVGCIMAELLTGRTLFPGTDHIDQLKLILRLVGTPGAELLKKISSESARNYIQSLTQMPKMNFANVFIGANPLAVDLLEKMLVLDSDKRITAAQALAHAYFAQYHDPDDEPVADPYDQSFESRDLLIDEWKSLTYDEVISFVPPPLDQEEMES

SMILES: COc1cccc(C2=NN(C(=S)Nc3ccccc3)C(c3ccc4c(c3)OCCO4)C2)c1 (configuration not stated)
- viability at 10 µM (A-375 [1]): 41.5%
- IC50 [2]: > 200 µM
- Activity (A-375 [3]): 17.3%
- Activity (A-375 [4]): 10.3%
- viability at 20 µM (A-375 [5]): 36.2%
- inhibition [6]: Dose-dependent effect
- GI50 (A-375 [7]): 0.52 µM
- Activity [8]: Non-Toxic
- Activity (A-375 [9]): 5.37%
- GI50 (HCT-116): > 200 µM
- Activity (A-375 [10]): 8.1%
- Activity (A-375 [11]): 49.6%
- Activity (A-375 [12]): 10.3%
- Activity (A-375 [13]): 2.6%
- Activity (Mus musculus): Non-Toxic
- Activity [14]: Non-Toxic
- Activity (A-375 [15]): 3.25%

— ChEMBL document CHEMBL4270537, “Design and biological evaluation of novel triaryl pyrazoline derivatives with dioxane moiety for selective BRAFV600E inhibition” (Eur J Med Chem, 2018)
